From ChEMBL document CHEMBL5360562 (Eur J Med Chem, 2023)
≈ marks a conversion by molar mass, not a printed value.

What was measured:
[1] = tested on: Acinetobacter baumannii; experiment: Potentiation of Clarithromycin antibacterial activity against Acinetobacter baumannii AB5075 assessed as fold reduction in clarithromycin MIC at 10 uM incubated for 16 hrs by broth microdilution method; format: functional
Summary of the method: (§1)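 Checkerboard-style potentiation by broth microdilution. 6 h day cultures in CAMHB diluted to 5×10^5 CFU/mL. Adjuvant added from 10 mM DMSO stock at fixed concentration throughout. […] Controls: antibiotic alone, adjuvant alone, media only. Incubated stationary at 37 °C for 16 h. MIC is lowest concentration with no visible growth; fold reduction taken against the antibiotic-alone lane.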

[2] = tested on: Acinetobacter baumannii; experiment: Potentiation of Clarithromycin antibacterial activity against Acinetobacter baumannii AB5075 assessed as clarithromycin MIC at 10 uM incubated for 16 hrs by broth microdilution method; format: functional
[3] = tested on: Acinetobacter baumannii; experiment: Antibacterial activity against Acinetobacter baumannii AB5075 assessed as reduction in bacterial growth incubated for 16 hrs by broth microdilution method; format: functional
[4] = tested on: Acinetobacter baumannii; experiment: Potentiation of Clarithromycin antibacterial activity against Acinetobacter baumannii AB5075 assessed as clarithromycin MIC at 30 uM incubated for 16 hrs by broth microdilution method; format: functional
[5] = tested on: Acinetobacter baumannii; experiment: Potentiation of Clarithromycin antibacterial activity against Acinetobacter baumannii AB5075 assessed as clarithromycin MIC at 7.5 uM incubated for 16 hrs by broth microdilution method; format: functional
[6] = tested on: Acinetobacter baumannii; experiment: Potentiation of Clarithromycin antibacterial activity against Acinetobacter baumannii AB5075 assessed as fold reduction in clarithromycin MIC at 7.5 uM incubated for 16 hrs by broth microdilution method; format: functional; summary of the method: as §1
[7] = tested on: Acinetobacter baumannii; experiment: Potentiation of Clarithromycin antibacterial activity against Acinetobacter baumannii AB5075 assessed as reduction in clarithromycin MIC at 20 uM incubated for 16 hrs by broth microdilution method; format: functional; settings: for MIC: Acinetobacter baumannii, AB5075
[8] = tested on: Acinetobacter baumannii; experiment: Potentiation of Clarithromycin antibacterial activity against Acinetobacter baumannii AB5075 assessed as fold reduction in clarithromycin MIC at 30 uM incubated for 16 hrs by broth microdilution method; format: functional; summary of the method: as §1
[9] = tested on: Acinetobacter baumannii; experiment: Potentiation of Clarithromycin antibacterial activity against Acinetobacter baumannii AB5075 assessed as clarithromycin MIC at 5 uM incubated for 16 hrs by broth microdilution method; format: functional
[10] = tested on: Acinetobacter baumannii; experiment: Potentiation of Clarithromycin antibacterial activity against Acinetobacter baumannii AB5075 assessed as clarithromycin MIC at 2.5 uM incubated for 16 hrs by broth microdilution method; format: functional
[11] = tested on: Acinetobacter baumannii; experiment: Potentiation of Clarithromycin antibacterial activity against Acinetobacter baumannii AB5075 assessed as fold reduction in clarithromycin MIC at 5 uM incubated for 16 hrs by broth microdilution method; format: functional; summary of the method: as §1
[12] = Metabolic stability in human liver microsomes assessed as parent compound remaining in presence of NADPH measured at 1 hr by UV-UPLC analysis; format: ADME, Microsome
[13] = tested on: Acinetobacter baumannii; experiment: Potentiation of Azithromycin antibacterial activity against Acinetobacter baumannii AB5075 assessed as azithromycin MIC at 30 uM incubated for 16 hrs by broth microdilution method; format: functional
[14] = tested on: Acinetobacter baumannii; experiment: Potentiation of rifampicin antibacterial activity against Acinetobacter baumannii AB5075 assessed as rifampicin MIC at 10 uM incubated for 16 hrs by broth microdilution method; format: functional
[15] = tested on: Acinetobacter baumannii; experiment: Potentiation of rifampicin antibacterial activity against Acinetobacter baumannii AB5075 assessed as rifampicin MIC at 7.5 uM incubated for 16 hrs by broth microdilution method; format: functional
Summary of the method: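 A. baumannii AB5075 6 h day cultures in CAMHB subcultured to 5×10^5 CFU/mL; adjuvant added from 10 mM DMSO stock at fixed concentration, then rifampicin (DMSO) twofold serially diluted in adjuvant-containing broth. Antibiotic-alone and adjuvant-alone control lanes.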

[16] = tested on: Acinetobacter baumannii; experiment: Potentiation of Azithromycin antibacterial activity against Acinetobacter baumannii AB5075 assessed as azithromycin MIC at 10 uM incubated for 16 hrs by broth microdilution method; format: functional
[17] = tested on: Acinetobacter baumannii; experiment: Potentiation of rifampicin antibacterial activity against Acinetobacter baumannii AB5075 assessed as rifampicin MIC at 20 uM incubated for 16 hrs by broth microdilution method; format: functional
[18] = Antiproliferative against human HepG2 cells assessed as reduction in cell viability incubated for 24 hrs by XTT assay; format: toxicity, cell-based
[19] = tested on: Acinetobacter baumannii; experiment: Potentiation of erythromycin antibacterial activity against Acinetobacter baumannii AB5075 assessed as erythromycin MIC at 30 uM incubated for 16 hrs by broth microdilution method; format: functional
[20] = tested on: Acinetobacter baumannii; experiment: Potentiation of rifampicin antibacterial activity against Acinetobacter baumannii AB5075 assessed as rifampicin MIC at 30 uM incubated for 16 hrs by broth microdilution method; format: functional
[21] = Therapeutic index, ratio of IC50 for antiproliferative against human HepG2 cells assessed as reduction in cell viability to MIC for potentiation of Clarithromycin antibacterial activity against Acinetobacter baumannii […] assessed as clarithromycin MIC; format: toxicity, cell-based; settings: read-out: TI
[22] = tested on: Acinetobacter baumannii; experiment: Potentiation of Azithromycin antibacterial activity against Acinetobacter baumannii AB5075 assessed as azithromycin MIC at 20 uM incubated for 16 hrs by broth microdilution method; format: functional
[23] = tested on: Acinetobacter baumannii; experiment: Potentiation of erythromycin antibacterial activity against Acinetobacter baumannii AB5075 assessed as erythromycin MIC at 10 uM incubated for 16 hrs by broth microdilution method; format: functional
[24] = tested on: Acinetobacter baumannii; experiment: Potentiation of erythromycin antibacterial activity against Acinetobacter baumannii AB5075 assessed as erythromycin MIC at 20 uM incubated for 16 hrs by broth microdilution method; format: functional
[25] = Stability of compound in human plasma assessed as parent compound remaining measured at 4 hrs; format: ADME, cell-free
Summary of the method: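 Compound at 20 μM final in human plasma (from 10 mM DMSO stock), 37 °C; aliquots at 0, 30, 60, 120, 240 min quenched in internal standard in 1:1 ACN/MeOH, centrifuged, supernatant analysed by UPLC-MRM. Peak-area ratio to internal standard expressed as % parent remaining relative to 0 min; half-life calculated.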

SMILES | fold change (FC) [1] | MIC [2] [µg/mL] | MIC [3] [µM] | MIC [4] [µg/mL] | MIC [5] [µg/mL] | fold change (FC) [6] | fold change (FC) [7] | MIC [7] [µg/mL] | fold change (FC) [8] | MIC [9] [µg/mL] | further results
Cl.Cl.Nc1nc(-c2ccc(NC(=O)Nc3ccc(-c4c[nH]c(N)n4)c(F)c3)cc2)c[nH]1 | 32 | 1 | > 200 | ≤ 0.062 | 2 | 16 | 64 | 0.5 | >=512 | – | –
Cl.Cl.Nc1nc(-c2ccc(F)c(NC(=O)Nc3ccc(-c4c[nH]c(N)n4)c(F)c3)c2)c[nH]1 | – | – | > 200 | 8 | – | – | – | – | 4 | – | –
Cl.Cl.Nc1nc(-c2ccc(NC(=O)Nc3ccc(F)c(-c4c[nH]c(N)n4)c3)cc2F)c[nH]1 | – | – | > 200 | 0.5 | – | – | 8 | 4 | 64 | – | –
Cl.Cl.Nc1nc(-c2cc(F)cc(NC(=O)Nc3ccc(-c4c[nH]c(N)n4)c(F)c3)c2)c[nH]1 | – | – | > 200 | ≤ 0.062 | 0.25 | 128 | 256 | 0.125 | >=512 | 1 | MIC [10]: 32 µg/mL
Cl.Cl.Nc1nc(-c2cccc(NC(=O)Nc3cc(F)cc(-c4c[nH]c(N)n4)c3)c2)c[nH]1 | 64 | 0.5 | > 200 | ≤ 0.062 | 1 | 32 | >=512 | ≤ 0.062 | >=512 | 16 | fold change (FC) [11]: 2
Nc1nc(-c2cccc(NC(=O)Nc3cccc(-c4c[nH]c(N)n4)c3)c2)c[nH]1 | 64 | 0.5 | 200 (≈ 74.9 µg/mL) | ≤ 0.062 | 1 | 32 | – | – | >=512 | 4 | Stability [12]: 93%; MIC [13]: 0.5 µg/mL; fold change (FC) [11]: 8; MIC [14]: 0.125 µg/mL; MIC [15]: 1 µg/mL; MIC [16]: 4 µg/mL; MIC [17]: 0.015 µg/mL; IC50 at 24 h [18]: 380 µg/mL (≈ 1010 µM); MIC [19]: 0.25 µg/mL; MIC [20]: 0.003 µg/mL; selectivity ratio [21]: 113; MIC [22]: 0.5 µg/mL; MIC [23]: 4 µg/mL; MIC [24]: 0.5 µg/mL; Stability [25]: 88%
Nc1nc(-c2ccc(NC(=O)Nc3cccc(-c4c[nH]c(N)n4)c3)cc2)c[nH]1 | – | 16 | > 200 | 0.125 | – | – | – | – | 256 | – | MIC [13]: 1 µg/mL; MIC [14]: 2 µg/mL; MIC [16]: 16 µg/mL; MIC [17]: 0.25 µg/mL; MIC [19]: 1 µg/mL; MIC [20]: 0.031 µg/mL; MIC [22]: 4 µg/mL; MIC [23]: 16 µg/mL; MIC [24]: 2 µg/mL
Cl.Cl.Nc1nc(-c2ccc(NC(=O)Nc3ccc(-c4c[nH]c(N)n4)c(Cl)c3)cc2Cl)c[nH]1 | – | – | > 200 | 32 | – | – | – | – | 1 | – | –
Cl.Cl.Nc1nc(-c2ccc(NC(=O)Nc3ccc(-c4c[nH]c(N)n4)cc3F)c(F)c2)c[nH]1 | – | – | > 200 | 4 | – | – | – | – | 8 | – | –
Nc1nc(-c2ccc(NC(=O)c3ccc(Cl)c(Cl)c3)cc2F)c[nH]1 | – | – | > 200 | 0.5 | 1 | 32 | – | – | 64 | 8 | Stability [12]: 57%; fold change (FC) [11]: 4; IC50 at 24 h [18]: 6.8 µg/mL (≈ 18.6 µM); selectivity ratio [21]: 2.3; Stability [25]: > 95%
Cl.Cl.Nc1nc(-c2ccc(NC(=O)Nc3ccc(-c4c[nH]c(N)n4)c(C(F)(F)F)c3)cc2C(F)(F)F)c[nH]1 | – | – | > 200 | 2 | – | – | – | – | 16 | – | –
Cl.Cl.Nc1nc(-c2cc(NC(=O)Nc3ccc(F)c(-c4c[nH]c(N)n4)c3)ccc2F)c[nH]1 | 64 | 0.5 | > 200 | 0.125 | 1 | 32 | 128 | 0.25 | 256 | 2 | fold change (FC) [11]: 16
Cl.Cl.Nc1nc(-c2ccc(F)c(NC(=O)Nc3cc(-c4c[nH]c(N)n4)ccc3F)c2)c[nH]1 | – | – | > 200 | 32 | – | – | – | – | 1 | – | –
Cl.Cl.Nc1nc(-c2cccc(NC(=O)Nc3cccc(-c4c[nH]c(N)n4)c3F)c2F)c[nH]1 | 32 | 1 | > 200 | 0.25 | 2 | 16 | 64 | 0.5 | 128 | – | –
COc1cc(-c2c[nH]c(N)n2)ccc1NC(=O)Nc1ccc(-c2c[nH]c(N)n2)cc1OC.Cl.Cl | – | – | 200 | 8 | – | – | – | – | 4 | – | –
Cc1cc(-c2c[nH]c(N)n2)ccc1NC(=O)Nc1ccc(-c2c[nH]c(N)n2)cc1C.Cl.Cl | – | – | > 200 | 32 | – | – | – | – | 1 | – | –
